Activity calls are given as the source filed them. The rule behind the calls is not given here.
How the values were obtained:
Priestia megaterium [1] = test: Antibacterial activity against Bacillus megaterium at 200 ug/disk after 18 hrs by disk diffusion assay; assay type: functional
Method in brief: (§1)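 Disk diffusion. Gram-positive strains were grown in brain-heart agar and incubated at 28°. BHA plates were seeded with 0.1 ml of 8-h cultures. 6-mm paper disks were loaded with 100 or 200 µg of compound. Plates were held at 4° for 1 h for diffusion, then incubated. Growth-inhibition halo diameter (mm) was read at 18 h.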

Priestia megaterium [2] = test: Antibacterial activity against Bacillus megaterium at 100 ug/disk after 18 hrs by disk diffusion assay; assay type: functional; method in brief: as §1
Bacillus subtilis [3] = test: Antibacterial activity against Bacillus subtilis CECT 397 at 200 ug/disk after 18 hrs by disk diffusion assay; assay type: functional; method in brief: as §1
Bacillus subtilis [4] = test: Antibacterial activity against Bacillus subtilis CECT 397 at 100 ug/disk after 18 hrs by disk diffusion assay; assay type: functional; method in brief: as §1
Niallia circulans [5] = test: Antibacterial activity against Bacillus circulans at 200 ug/disk after 18 hrs by disk diffusion assay; assay type: functional; settings: read-out: Diameter of inhibition zone; method in brief: as §1
Niallia circulans [6] = test: Antibacterial activity against Bacillus circulans at 100 ug/disk after 18 hrs by disk diffusion assay; assay type: functional; settings: for zone of inhibition at 100 µg/disc: read-out: Diameter of inhibition zone; method in brief: as §1
Bacillus licheniformis [7] = test: Antibacterial activity against Bacillus licheniformis CECT20 at 200 ug/disk after 18 hrs by disk diffusion assay; assay type: functional; settings: read-out: Diameter of inhibition zone; method in brief: as §1
Bacillus licheniformis [8] = test: Antibacterial activity against Bacillus licheniformis CECT20 at 100 ug/disk after 18 hrs by disk diffusion assay; assay type: functional; settings: read-out: Diameter of inhibition zone; method in brief: as §1
Enterococcus faecalis [9] = test: Antibacterial activity against Enterococcus faecalis S-86 at 200 ug/disk after 18 hrs by disk diffusion assay; assay type: functional; settings: read-out: Diameter of inhibition zone; method in brief: as §1
Enterococcus faecalis [10] = test: Antibacterial activity against Enterococcus faecalis S-86 at 100 ug/disk after 18 hrs by disk diffusion assay; assay type: functional; settings: read-out: Diameter of inhibition zone; method in brief: as §1
Micrococcus luteus = test: Antibacterial activity against Micrococcus lysodeikticus at 200 ug/disk after 18 hrs by disk diffusion assay; assay type: functional; settings: read-out: Diameter of inhibition zone; method in brief: as §1
Staphylococcus aureus = test: Antibacterial activity against Staphylococcus aureus ATCC 8 at 200 ug/disk after 18 hrs by disk diffusion assay; assay type: functional; settings: for zone of inhibition at 200 µg/disc: ATCC 8, 18 h, read-out: Diameter of inhibition zone; method in brief: as §1
Alcaligenes faecalis = test: Antibacterial activity against Alcaligenes faecalis after 18 hrs by disk diffusion assay; assay type: functional, organism-based
Method in brief: (§2)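 Gram-negative strains were grown in brain-heart agar and incubated at 37°. BHA plates were inoculated with 0.1 ml of 8-h cultures. 6-mm paper disks carried 100 or 200 µg of compound. Plates stood 1 h at 4° to allow diffusion before incubation. The inhibition halo diameter (mm) was measured after 18 h.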

Escherichia coli = test: Antibacterial activity against Escherichia coli U9 after 18 hrs by disk diffusion assay; assay type: functional, organism-based; method in brief: as §2
[11] = test system: Pseudomonas reptilivorous; test: Antibacterial activity against Pseudomonas reptilovora after 18 hrs by disk diffusion assay; assay type: functional, organism-based; method in brief: as §2
Pseudomonas fluorescens = test: Antibacterial activity against Pseudomonas fluorescens N5 after 18 hrs by disk diffusion assay; assay type: functional, organism-based; method in brief: as §2
Proteus = test: Antibacterial activity against Proteus after 18 hrs by disk diffusion assay; assay type: functional, organism-based; method in brief: as §2
Salmonella = test: Antibacterial activity against Salmonella after 18 hrs by disk diffusion assay; assay type: functional, organism-based; method in brief: as §2
Saccharomyces cerevisiae [12] = test: Antifungal activity against Saccharomyces cerevisiae S1 after 18 hrs by disk diffusion assay; assay type: functional, organism-based
Method in brief: (§3)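 Yeast strains were grown in YEPG at 28°. Plates were seeded with 0.1 ml of 8-h-old cultures. 6-mm paper disks were impregnated with 100 or 200 µg. Diffusion ran 1 h at 4°, followed by incubation. Zone of growth inhibition (diameter, mm) was recorded 18 h after incubation.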

Saccharomyces cerevisiae [13] = test: Antifungal activity against Saccharomyces cerevisiae K-2 after 18 hrs by disk diffusion assay; assay type: functional, organism-based; method in brief: as §3
Saccharomyces cerevisiae [14] = test: Antifungal activity against Saccharomyces cerevisiae X-3 after 18 hrs by disk diffusion assay; assay type: functional, organism-based; method in brief: as §3
Aspergillus niger = test: Antifungal activity against Aspergillus niger ATCC 9142 after 18 hrs by disk diffusion assay; assay type: functional, organism-based
Method in brief: (§4)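 Filamentous fungi were grown on Sabouraud agar with chloramphenicol at 28°. Plates were inoculated with 0.1 ml of 8-h cultures. 6-mm disks bearing 100 or 200 µg were applied. Plates were kept at 4° for 1 h, then incubated. Inhibition halo diameter (mm) was read at 18 h.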

Botrytis cinerea [15] = test: Antifungal activity against Botrytis cinerea CECT 2100 after 18 hrs by disk diffusion assay; assay type: functional, organism-based
Method in brief: (§5)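 Botrytis strains were grown on potato agar at 28°. Plates were inoculated with 0.1 ml of 8-h cultures. 6-mm paper disks were impregnated with 100 or 200 µg. Plates were held 1 h at 4° for diffusion, then incubated. Growth-inhibition halo diameter (mm) was read 18 h after incubation.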

Botrytis cinerea [16] = test: Antifungal activity against Botrytis cinerea CECT 2850 after 18 hrs by disk diffusion assay; assay type: functional, organism-based; method in brief: as §5
Fusarium fujikuroi = test: Antifungal activity against Gibberella fujikuroi IMI 58289 after 18 hrs by disk diffusion assay; assay type: functional, organism-based; method in brief: as §4
[17] = read-out: Diameter of inhibition zone

Structure (SMILES)	zone of inhibition at 200 µg/disc (Niallia circulans [5])	zone of inhibition at 100 µg/disc (Niallia circulans [6])	zone of inhibition at 200 µg/disc (Bacillus licheniformis [7])	zone of inhibition at 100 µg/disc (Bacillus licheniformis [8])	zone of inhibition at 200 µg/disc (Enterococcus faecalis [9])	zone of inhibition at 100 µg/disc (Enterococcus faecalis [10])	zone of inhibition at 200 µg/disc (Micrococcus luteus)	Activity (Alcaligenes faecalis)	Activity (Escherichia coli)	Activity [11]	Activity (Pseudomonas fluorescens)	Activity (Proteus)	Activity (Salmonella)	Activity (Saccharomyces cerevisiae [12])	Activity (Saccharomyces cerevisiae [13])	Activity (Saccharomyces cerevisiae [14])	Activity (Aspergillus niger)	Activity (Botrytis cinerea [15])	Activity (Botrytis cinerea [16])	Activity (Fusarium fujikuroi)	further results
CCCCC[C@H](/C=C\CCCCCCCc1cc(O)cc(O)c1C(=O)O)OC(C)=O	9 mm	8 mm	22 mm	18 mm	15 mm	13 mm	13 mm	inactive	inactive	inactive	inactive	inactive	inactive	inactive	inactive	inactive	inactive	inactive	inactive	inactive	zone of inhibition at 200 µg/disc (Priestia megaterium [1]; [17]): 7 mm; zone of inhibition at 100 µg/disc (Priestia megaterium [2]; [17]): 7 mm; zone of inhibition at 200 µg/disc (Bacillus subtilis [3]; [17]): 8 mm; zone of inhibition at 100 µg/disc (Bacillus subtilis [4]; [17]): 7 mm; zone of inhibition at 200 µg/disc (Staphylococcus aureus): 7 mm
CCCCC[C@H](/C=C\CCCCCCCc1cc(O)cc(O)c1)OC(C)=O	7 mm	7 mm	9 mm	7 mm	6 mm	7 mm	7 mm	inactive	inactive	inactive	inactive	inactive	inactive	inactive	inactive	inactive	inactive	inactive	inactive	inactive	Activity (Priestia megaterium [1]): inactive; Activity (Priestia megaterium [2]): inactive; Activity (Bacillus subtilis [3]): inactive; Activity (Bacillus subtilis [4]): inactive; Activity (Staphylococcus aureus): inactive
CCCCCC/C=C\CCCCCCCc1cc(O)cc(O)c1C(=O)O	7 mm		15 mm	15 mm	30 mm	16 mm	7 mm	inactive	inactive	inactive	inactive	inactive	inactive	inactive	inactive	inactive	inactive	inactive	inactive	inactive	Activity (Priestia megaterium [1]): inactive; Activity (Priestia megaterium [2]): inactive; Activity (Bacillus subtilis [3]): inactive; Activity (Bacillus subtilis [4]): inactive; Activity (Niallia circulans [6]): inactive; zone of inhibition at 200 µg/disc (Staphylococcus aureus): 7 mm

From ChEMBL document CHEMBL1147383, “Use of alkenylresorcinols from Ononis speciosa as synthetic precursors of compounds with potential biological activity” (J Nat Prod, 1993)
